Each structure is given as a SMILES string.

The data set in a line: Toxicity liver stage against HepG2, at 10uM. The class given is cell-based. Set-up: test concentration 10 uM, cell line HepG2-A16-CD81EGFP. The settings on record: human, HepG2-A16-CD81EGFP cells; read-out: INHIBITION
The method, boiled down: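 Uninfected HepG2-A16-CD81EGFP cells, 3 × 10^3 per well, 1536-well, plated on prespotted compound at 10 μM final, parasite-free screening media added to match infected plates; puromycin 10 μM positive, DMSO 0.5% negative; run in parallel with 48 h PbLuc assay at 37 °C, 5% CO2; viability by CellTiter-Glo luminescence, normalized to controls.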
Consider `COCCCN(Cc1ccccn1)S(=O)(=O)Cc1ccccc1`, for which the cytotoxicity at 10 µM was 14.4%.
Regarding `Cc1cn2nc(N3CCCC3C(=O)N3CCN(C)CC3)sc2n1` (stereo not given), the cytotoxicity at 10 µM was -12.6%.
`CC(=O)N1CC[C@H]2NC(=O)N(Cc3ccccc3)C(=O)[C@H]21`: the cytotoxicity at 10 µM came out at 4.47%.
In the case of `Cc1nn(-c2cc(Cl)cc(Cl)c2)c(C)c1CCC(=O)O`, the cytotoxicity at 10 µM amounted to 3.8%.
The same measure for `Cn1nc(-c2cccc(Cl)c2)c(Br)c1C(=O)O`: -56.5%; for `CCc1cnc(N2CC[C@@H]3CN(C(C)=O)CCO[C@@H]3C2)nc1`: 9.1%.
As for `O=C(c1ccoc1)N1CC[C@@H]2[C@@H](CC1)OCCN2c1cccnc1`, the figure is 11.1%.
For `CCOCc1nn(CC2CC2)c2c1CN(C(=O)c1ccno1)CC2`, the cytotoxicity at 10 µM is 1.99%.
As for `COc1cc(N2CC[C@@H]3O[C@@H](c4ccnc(C)n4)C[C@H]3C2)ncn1`, the figure is 23.1%; as for `Fc1cccc(N2CCc3ncnc(C4CC4)c3CC2)c1`, 11.9%.
As for `COCCn1cc(-c2cc(C(=O)N3CCCC3)c3ccccn23)nc1C`, the figure is 8.61%.
The same measure for `COc1cc(N2CC[C@H]3OCC[C@@]3(COc3nccc(C)n3)C2)ncn1`: 11.8%.
As to `Cc1cc2nc(SCC(=O)N3CCOCC3)n(CCC(C)C)c(=O)c2[nH]1`, the cytotoxicity at 10 µM worked out at 10.8%.
As for `CCc1cccc(-n2nnc(C(=O)O)c2-c2ccncc2)c1`, the figure is 7.77%; as for `c1cc(-c2nnc3sc(CCN4CCCC4)nn23)ccn1`, -4.31%.
The same measure for `Cn1nc(C(=O)N2CCOCC2)cc1C(=O)Nc1cc(Cl)cc(Cl)c1`: 27.9%.
The same measure for `Cc1nn(Cc2ccc(C(=O)NCCCN3CCCC3=O)o2)c(C)c1Br`: 9.35%; for `CC(C)N1CCC(c2cnc(-c3cncnc3)cn2)CC1`: 2.55%.
Turning to `Cc1cccc(CN2CCCC2c2cncc(Nc3nncs3)n2)c1` (stereo not given), the cytotoxicity at 10 µM was -3.47%.
In the case of `Cc1nc(C)c(C(=O)N2CCCC2(C)C(=O)NC2CCCC2)o1` (stereo not given), the cytotoxicity at 10 µM was determined as 0.61%.
With `CC(=O)N1CCN(CCCOc2ccccc2F)CC(C(N)=O)C1` (stereo not given), the cytotoxicity at 10 µM was -28.7%.
As to `CNC(=O)c1cn[nH]c1C1(C)CCCN(Cc2nccn2C(C)C)C1` (stereo not given), the cytotoxicity at 10 µM was -2.73%.
For the molecule `COc1ccc(C2Nc3cc(Cl)ccc3C3=NCCN32)cc1CO` (stereo not given), the cytotoxicity at 10 µM is -19.3%.
As for `CC[C@@H]1C[C@H](C(F)(F)F)n2nc(C3CCN(S(=O)(=O)CC)CC3)cc2N1`, the figure is -28.2%.
As for `O=C1CO[C@H]2CN(Cc3ccccc3Br)C[C@@H]2N1`, the figure is 2.13%.
As for `CN(CC1(O)CCN(c2ccccn2)C1)C(=O)Cc1ccsc1` (stereo not given), the figure is -11.7%.
Turning to `CCn1ncc(CN2C[C@@H]3CCCN3C[C@@H]2CCSC)c1C`, the cytotoxicity at 10 µM is -27.3%.
In the case of `CCCn1nnnc1CN(CC)CC1COc2ccccc2O1` (stereo not given), the cytotoxicity at 10 µM stood at 13.3%.
As for `CN1CCN(S(=O)(=O)c2ccc(Sc3nccn3C)nc2)CC1`, the figure is 10.2%; as for `CS(=O)(=O)CCn1ccc(NC(=O)c2c(F)cccc2F)n1`, 18.2%.
Turning to `O=C(O)c1ccn(-c2ccc(NC(=O)c3ccccc3Cl)cc2)n1`, the cytotoxicity at 10 µM was -140%.
For `Cc1cc(C)c(CNC(=O)NCCNc2ccccn2)c(=O)[nH]1`, the cytotoxicity at 10 µM was -37%.
With `N#Cc1cccnc1N1CCCN(C(=O)CCc2cccs2)CC1`, the cytotoxicity at 10 µM is -15.8%.
As for `Cc1cnn(CC2CCCN2C(=O)CCc2ccco2)c1` (stereo not given), the figure is -4.7%.
As for `Cc1cc(C)n(CC2CN(Cc3ccc(C(N)=O)cc3)CCO2)n1` (stereo not given), the figure is -15.1%; as for `CCc1noc(CC)c1CC(=O)N1CCN(C(C#N)C(C)C)CC1` (stereo not given), -9.66%; as for `COc1ccsc1C(=O)Nc1cc(Br)c(=O)n(C)c1`, -11%.
As for `O=C(c1cscn1)N1CCc2ncc(CN3CCOCC3)n2CC1`, the figure is -75.6%.
Turning to `O=C(c1ccnnc1)N1C[C@@H]2COC[C@]2(COCC2CC2)C1`, the cytotoxicity at 10 µM was -73.2%.
The same measure for `Cn1cc(-c2nnn3c2COC(CNCc2ccccn2)C3)cn1` (stereo not given): 0.298%; for `Nc1ncccc1CN1CCCn2nc(CCC(=O)NC3CC3)cc2C1`: 1.45%; for `CC(Nc1nc(-c2ccncc2)nc2c1CCNC2)c1ccccc1` (stereo not given): -9.94%.
The same measure for `CCN1CC(C(=O)NCc2nc(C3CCCCC3)no2)CC1=O` (stereo not given): -3.68%; for `CC(=O)c1ccc(-c2cnn(CC(=O)Nc3ccnn3C)c2)nc1`: 1.99%; for `C=C(C)COc1cccc(C(=O)N2CCC3(CC2)CN(C)CCN3C)c1`: -52.4%.
As for `COc1ccccc1-n1cc(C(=O)NCCCn2nc(C)nc2C)cn1`, the figure is 5.02%; as for `CC(C)[C@H]1CN(Cc2ccccc2C#N)C[C@@H]1NC(=O)C1CCOCC1`, 1.47%.
On to `COc1ccc(NC2CCCN(Cc3cnc(N(C)C)s3)C2)cc1` (stereo not given), for which the cytotoxicity at 10 µM came to 0.88%.
The same measure for `Cc1nc2c(c(NC3CCN(Cc4cccnc4)CC3)n1)CCNCC2`: -1.14%; for `Cc1nnc2n1CCN(Cc1ncc(-c3ccc(F)cc3)o1)C2`: -10.7%.
As for `Cc1nc(C2CCCN2CC(=O)N2CCc3ccccc32)no1` (stereo not given), the figure is -19.6%.
The same measure for `CCc1nc(C2CCCN2CCC(=O)N2CCc3ccccc32)no1` (stereo not given): -23.7%.
On to `COc1ccc(C2=CCN(C(=O)CN(C)Cc3ccco3)CC2)cc1`, for which the cytotoxicity at 10 µM was -6.16%.
As for `O=C(Cc1ccccc1)NCCNC(=O)c1scnc1Cl`, the figure is -1.55%; as for `Cn1ccc(C(=O)NCc2ccc(N3CCCCC3)nc2)cc1=O`, -10.8%.
On to `CCc1csc(C2CCCN(C(=O)COc3cc(C)on3)C2)n1` (stereo not given), for which the cytotoxicity at 10 µM is -9.71%.
Take `Cc1cccc(NC(=O)N2CCN(Cc3noc(C4CC4)n3)CC2)c1`: the cytotoxicity at 10 µM is -10.1%.
Take `COC(=O)c1cccc(NC(=O)CCn2nc(-c3cccs3)oc2=O)c1`: the cytotoxicity at 10 µM was -8.13%.
As to `COc1ncccc1C(=O)N1CCCC(c2cc(C)[nH]n2)C1` (stereo not given), the cytotoxicity at 10 µM was -7.49%.
Consider `CC(C)c1nc2c(n1C)CCN(CC(=O)Nc1nccs1)C2`, for which the cytotoxicity at 10 µM turned out to be 1.88%.
With `OCCN(Cc1ccncc1)CC1(c2ccc(Cl)cc2)CC1`, the cytotoxicity at 10 µM amounted to 9.39%.
As for `Cn1cc(C(=O)NC[C@H]2OC[C@@H]3CCN(C4CCOCC4)C[C@@H]32)cn1`, the figure is 8.01%; as for `CC(=O)N1CCc2ncn(C)c2C1C(=O)N1CCCC1` (stereo not given), 1.9%.
As for `COCCNC(=O)[C@@]12CCO[C@@H]1CCN(Cc1ccncc1)C2`, the figure is -77.3%; as for `Cc1ccc(CN2C[C@@H]3[C@@H](C2)OCC(=O)N3Cc2ccncc2)s1`, -67.7%; as for `Cc1n[nH]c(C)c1CNCC(O)c1cccc(Cl)c1` (stereo not given), 4.91%.
On to `O=C(c1ccsc1)N1CCc2onc(COc3ccccn3)c2C1`, for which the cytotoxicity at 10 µM came to 6.43%.
The same measure for `CCN1C(=O)CCC12CCCN(Cc1nccs1)C2` (stereo not given): -73.5%; for `c1cnc(N2CCC3(COCCN(CC4CC4)C3)C2)nc1` (stereo not given): 0.668%; for `CCOCCC(=O)N1C[C@@H]2CC[C@H]1CN(Cc1ccncc1)C2`: -11.1%.

(Values after ChEMBL document CHEMBL4513216, “Probing the Open Global Health Chemical Diversity Library for Multistage-Active Starting Points for Next-Generation Antimalarials” (ACS Infect Dis, 2020).)
